According to ChEMBL document CHEMBL4706770, “SD-91 as A Potent and Selective STAT3 Degrader Capable of Achieving Complete and Long-Lasting Tumor Regression” (ACS Med Chem Lett, 2021):
Activity calls are given as the source filed them. No cut-off for these calls is given here.

How the values were obtained:
[1] = molecular target: Protein cereblon/Signal transducer and activator of transcription 6 (Homo sapiens) (UniProt P42226+Q96SW2); assay: Protac activity at CRBN/STAT6 in human SUP-M2 cells assessed as STAT6 degradation at 0.25 to 100 uM incubated for 4 hrs by Western blot analysis; type: cell-based; details: SUPM2, dose 0.25-100 µM
Chain of Protein cereblon/Signal transducer and activator of transcription 6 (Homo sapiens) (Q96SW2 whole entry partner, one chain of several): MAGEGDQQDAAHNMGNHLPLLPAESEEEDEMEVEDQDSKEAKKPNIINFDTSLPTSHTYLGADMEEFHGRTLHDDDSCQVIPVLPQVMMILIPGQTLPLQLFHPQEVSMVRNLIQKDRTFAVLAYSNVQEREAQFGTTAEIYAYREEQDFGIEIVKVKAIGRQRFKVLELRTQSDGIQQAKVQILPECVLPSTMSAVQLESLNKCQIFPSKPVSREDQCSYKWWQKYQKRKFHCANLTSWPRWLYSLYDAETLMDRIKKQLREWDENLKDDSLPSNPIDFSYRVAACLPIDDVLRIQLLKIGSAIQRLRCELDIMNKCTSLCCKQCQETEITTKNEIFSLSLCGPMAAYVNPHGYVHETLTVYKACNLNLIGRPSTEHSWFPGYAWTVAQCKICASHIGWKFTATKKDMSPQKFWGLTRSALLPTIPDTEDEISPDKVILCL

[2] = molecular target: Protein cereblon/Signal transducer and activator of transcription 3 (Homo sapiens, UniProt P40763+Q96SW2); assay: In vivo protac activity at CRBN/STAT3 degradation in SCID mouse xenografted with human MOLM16 cells assessed as reduction in STAT3 in tumor tissue at 50 mg/kg, iv measured after 24 hrs by immunoblotting analysis; type: functional, organism-based
Chain of Protein cereblon/Signal transducer and activator of transcription 3 (P40763 2-770 limits assumed): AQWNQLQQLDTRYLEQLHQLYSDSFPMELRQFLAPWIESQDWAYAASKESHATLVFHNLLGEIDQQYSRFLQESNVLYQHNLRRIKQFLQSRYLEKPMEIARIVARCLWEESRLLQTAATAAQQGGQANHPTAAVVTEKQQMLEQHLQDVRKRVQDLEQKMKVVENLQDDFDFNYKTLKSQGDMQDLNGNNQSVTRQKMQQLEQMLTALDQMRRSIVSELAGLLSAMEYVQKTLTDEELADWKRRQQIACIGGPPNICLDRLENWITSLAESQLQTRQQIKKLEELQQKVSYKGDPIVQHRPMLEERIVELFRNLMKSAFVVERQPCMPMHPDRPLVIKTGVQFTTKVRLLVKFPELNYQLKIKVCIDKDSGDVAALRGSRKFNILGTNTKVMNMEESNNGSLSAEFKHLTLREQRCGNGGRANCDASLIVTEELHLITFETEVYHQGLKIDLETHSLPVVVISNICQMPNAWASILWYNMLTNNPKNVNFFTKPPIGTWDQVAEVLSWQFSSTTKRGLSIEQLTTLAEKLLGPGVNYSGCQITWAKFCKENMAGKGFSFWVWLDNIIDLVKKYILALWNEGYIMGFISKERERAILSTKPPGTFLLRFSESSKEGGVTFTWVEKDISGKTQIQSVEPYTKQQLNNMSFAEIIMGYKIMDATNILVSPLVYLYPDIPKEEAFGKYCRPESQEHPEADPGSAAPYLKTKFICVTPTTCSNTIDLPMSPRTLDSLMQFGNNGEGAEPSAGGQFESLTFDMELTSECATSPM
Chain of Protein cereblon/Signal transducer and activator of transcription 3 (Q96SW2 whole entry partner): as the sequence (Q96SW2 whole entry partner, one chain of several) above
Outline: (§1)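 SCID mice bearing MOLM-16 tumors given a single iv dose of 50 mg/kg or dosing vehicle. Tumor lysates immunoblotted for STAT3, STAT1 and STAT6 at time points from 1 h to at least 24 h.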

[3] = (§2) Drug uptake in SCID mouse xenografted with human MOLM16 cells assessed as (2-(((5S,8S,10aR)-8-(((S)-5-amino-1-(benzhydrylamino)-1,5-dioxopentan-2-yl)carbamoyl)-3-(8-(2-(2,6-dioxopiperidin-3-yl)-1-oxoisoindolin-4-yl)oct-7-yno yl)-6-oxodecahydropyrrolo[1,2-a][1,5]diazocin-5-yl)carbamoyl)-1H-indole-5-carbonyl)phosphonic acid level in tumor tissue at 50 mg/kg, iv measured after 1 hrs by LC-MS/MS; type: ADME, organism-based; details: in vivo
Outline: (§3)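 SCID mice bearing MOLM-16 xenografts given a single iv dose of 50 mg/kg. Concentrations of parent and hydrolysis product measured in plasma (ng/mL) and tumor tissue (ng/g) at 1, 6 and 24 h.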

[4] = as §2, with “in plasma” for “in tumor tissue”, “after 6” for “after 1”; type: ADME, organism-based; details: in vivo; outline: as §3
[5] = molecular target: Protein cereblon/Signal transducer and activator of transcription 2 (Homo sapiens) (UniProt Q96SW2+P52630); assay: Protac activity at CRBN/STAT2 in human MOLM16 cells assessed as STAT2 degradation at 0.25 to 100 uM incubated for 4 hrs by Western blot analysis; type: cell-based; details: dose 0.25-100 µM
Chain of Protein cereblon/Signal transducer and activator of transcription 2 (Homo sapiens) (P52630 whole entry, looked up): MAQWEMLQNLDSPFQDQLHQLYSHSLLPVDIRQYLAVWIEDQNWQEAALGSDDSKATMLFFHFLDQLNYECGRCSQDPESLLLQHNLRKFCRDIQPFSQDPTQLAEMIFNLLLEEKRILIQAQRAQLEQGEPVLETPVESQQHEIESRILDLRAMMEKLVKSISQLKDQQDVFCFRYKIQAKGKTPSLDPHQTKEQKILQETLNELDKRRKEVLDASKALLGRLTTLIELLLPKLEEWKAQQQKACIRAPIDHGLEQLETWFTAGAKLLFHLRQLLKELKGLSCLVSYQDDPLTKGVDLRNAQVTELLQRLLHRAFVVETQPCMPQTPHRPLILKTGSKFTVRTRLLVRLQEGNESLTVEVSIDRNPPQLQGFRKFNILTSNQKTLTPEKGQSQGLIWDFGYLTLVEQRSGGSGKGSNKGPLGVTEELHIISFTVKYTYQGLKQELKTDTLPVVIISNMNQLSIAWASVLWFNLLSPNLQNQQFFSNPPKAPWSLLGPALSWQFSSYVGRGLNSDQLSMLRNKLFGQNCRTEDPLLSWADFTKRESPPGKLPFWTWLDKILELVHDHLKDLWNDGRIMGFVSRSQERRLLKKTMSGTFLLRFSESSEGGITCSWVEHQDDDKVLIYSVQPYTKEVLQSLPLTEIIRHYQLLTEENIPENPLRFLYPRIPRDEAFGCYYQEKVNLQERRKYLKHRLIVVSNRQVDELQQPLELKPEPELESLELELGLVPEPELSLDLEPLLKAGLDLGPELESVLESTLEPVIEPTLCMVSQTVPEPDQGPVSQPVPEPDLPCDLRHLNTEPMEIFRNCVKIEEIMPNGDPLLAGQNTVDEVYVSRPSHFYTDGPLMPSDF
Chain of Protein cereblon/Signal transducer and activator of transcription 2 (Homo sapiens) (Q96SW2 whole entry, looked up): as the sequence (Q96SW2 whole entry partner, one chain of several) above
Outline: (§4)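 Cells treated 4 h with compounds across 25 nM to 100 μM; STAT proteins detected by Western blot with GAPDH as loading control; STAT3 DC50 estimated by densitometry of STAT3 relative to GAPDH. Applies to MOLM-16 for all STATs, and to SU-DHL-1 and SUP-M2 for STAT3.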

Mus musculus [6] = assay: In vivo induction of STAT3 degradation in SCID mouse xenografted with human SU-DHL-1 cells assessed as reduction in total STAT3 level in tumor tissue at 50 mg/kg, iv measured after 24 hrs by immunoblotting analysis; type: functional, organism-based
Outline: (§5)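 SCID mice bearing MOLM-16 or SU-DHL-1 xenografts given a single iv dose of 50 mg/kg or dosing vehicle. Tumor lysates immunoblotted for p-STAT3 Y705 and total STAT3 at time points up to 48 h (MOLM-16) and 24 h (SU-DHL-1).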

[7] = Stability of the compound in PEG400/phosphate buffer saline measured upto 100 hrs by LC/MS/MS analysis; type: physicochemical
Outline: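 Compound incubated at room temperature in dosing vehicle (10% PEG400/90% phosphate buffered saline); percentages of parent and conversion products determined at time points up to 96 h.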

[8] = molecular target: T1, Signal transducer and activator of transcription 6 (Homo sapiens, UniProt P42226); assay: Binding affinity to human recombinant STAT6 assessed as dissociation constant incubated for 15 mins by biolayer interferometry
T1 sequence (P42226 whole entry): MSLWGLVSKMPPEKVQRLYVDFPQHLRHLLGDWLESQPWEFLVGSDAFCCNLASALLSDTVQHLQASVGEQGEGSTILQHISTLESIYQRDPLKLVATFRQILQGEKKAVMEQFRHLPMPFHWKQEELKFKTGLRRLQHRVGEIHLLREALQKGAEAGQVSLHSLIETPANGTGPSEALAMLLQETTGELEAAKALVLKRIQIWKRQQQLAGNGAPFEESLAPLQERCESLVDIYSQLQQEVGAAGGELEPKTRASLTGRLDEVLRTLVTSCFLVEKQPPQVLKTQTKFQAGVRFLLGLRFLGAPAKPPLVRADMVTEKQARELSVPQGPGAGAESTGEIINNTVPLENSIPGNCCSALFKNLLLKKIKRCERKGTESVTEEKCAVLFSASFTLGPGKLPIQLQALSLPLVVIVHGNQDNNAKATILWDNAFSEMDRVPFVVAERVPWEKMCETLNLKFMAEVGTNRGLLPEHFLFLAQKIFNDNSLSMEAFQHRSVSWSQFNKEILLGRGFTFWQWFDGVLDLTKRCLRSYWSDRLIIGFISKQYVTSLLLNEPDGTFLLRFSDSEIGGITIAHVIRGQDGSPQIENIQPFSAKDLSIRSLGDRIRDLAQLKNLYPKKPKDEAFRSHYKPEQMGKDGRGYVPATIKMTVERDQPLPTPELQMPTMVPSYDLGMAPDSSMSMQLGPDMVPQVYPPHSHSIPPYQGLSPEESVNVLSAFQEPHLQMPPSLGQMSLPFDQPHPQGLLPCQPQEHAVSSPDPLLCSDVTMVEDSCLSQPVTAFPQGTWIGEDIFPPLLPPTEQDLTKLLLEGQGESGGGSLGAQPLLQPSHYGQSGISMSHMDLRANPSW
Outline: (§6)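 Biolayer interferometry with recombinant human STAT1, STAT2, STAT3, STAT4, STAT5A, STAT5B or STAT6 proteins containing their SH2 domain. Compound run in 2× serial dilutions from 200 nM. Kd taken from steady-state fitting of equilibrium responses against concentration using a 1:1 binding model.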

[9] = Stability of the compound in complete cell culture medium measured upto 100 hrs by LC/MS/MS analysis; type: physicochemical
Outline: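 Compound incubated at 37 °C in the cell culture media used for cellular assays; percentages of parent and conversion products determined at time points up to 96 h.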

[10] = molecular target: T2, Signal transducer and activator of transcription 3 (Homo sapiens, UniProt P40763); assay: Binding affinity to human recombinant STAT3 assessed as dissociation constant incubated for 15 mins by biolayer interferometry; outline: as §6
T2 sequence (P40763 whole entry): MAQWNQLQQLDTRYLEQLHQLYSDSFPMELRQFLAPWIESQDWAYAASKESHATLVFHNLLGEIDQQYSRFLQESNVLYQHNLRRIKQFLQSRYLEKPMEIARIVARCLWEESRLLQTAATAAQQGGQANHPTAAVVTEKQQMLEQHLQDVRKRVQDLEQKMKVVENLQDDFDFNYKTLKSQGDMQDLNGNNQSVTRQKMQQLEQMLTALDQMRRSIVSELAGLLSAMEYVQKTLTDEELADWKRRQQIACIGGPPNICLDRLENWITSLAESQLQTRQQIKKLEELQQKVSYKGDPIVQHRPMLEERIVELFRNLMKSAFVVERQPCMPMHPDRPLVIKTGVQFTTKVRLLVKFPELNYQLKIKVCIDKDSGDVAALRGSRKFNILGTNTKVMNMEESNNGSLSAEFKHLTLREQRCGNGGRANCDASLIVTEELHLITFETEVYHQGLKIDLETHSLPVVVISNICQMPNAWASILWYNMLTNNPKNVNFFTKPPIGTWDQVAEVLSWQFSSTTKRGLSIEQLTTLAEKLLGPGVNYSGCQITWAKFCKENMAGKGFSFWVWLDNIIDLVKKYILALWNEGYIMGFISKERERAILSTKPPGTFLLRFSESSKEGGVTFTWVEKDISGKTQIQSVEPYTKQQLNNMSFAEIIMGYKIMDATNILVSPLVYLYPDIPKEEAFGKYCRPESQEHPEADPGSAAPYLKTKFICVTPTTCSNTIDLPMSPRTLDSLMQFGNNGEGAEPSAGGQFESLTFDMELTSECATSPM

[11] = molecular target: T2, Signal transducer and activator of transcription 3; assay: Induction of STAT3 degradation in human SU-DHL-1 cells incubated for 4 hrs by western blot analysis; type: cell-based; outline: as §4
Mus musculus [12] = assay: In vivo induction of STAT3 degradation in SCID mouse xenografted with human SU-DHL-1 cells assessed as reduction in phosphorylated STAT3 level in tumor tissue at 50 mg/kg, iv measured after 24 hrs by immunoblotting analysis; type: functional, organism-based; outline: as §5
[13] = molecular target: T2, Signal transducer and activator of transcription 3; assay: Induction of STAT3 degradation in human MOLM-16 cells assessed as decrease in STAT3 level at 1 uM incubated for 4 hrs by proteomic analysis; type: cell-based; details: MOLM16
Outline: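 MOLM-16 cells treated with 1 or 10 μM for 4 h. Protein levels measured by quantitative proteomics across more than 7000 proteins.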

Mus musculus [14] = assay: In vivo induction of STAT3 degradation in SCID mouse xenografted with human MOLM16 cells assessed as reduction in STAT3 in tumor tissue at 50 mg/kg, iv measured after 24 hrs by immunoblotting analysis; type: functional, organism-based; outline: as §1

Row | Compound | Activity [1] | Activity [2] | Drug uptake [3] [ng/g] | Drug uptake [4] [ng/mL] | Activity [5] | Activity (Mus musculus [6]) | Stabilty [7] | Kd [8] [nM] | Stabilty [9] | Kd [10] [nM] | DC50 [11] [nM] | Activity (Mus musculus [12]) | Activity [13] | Activity (Mus musculus [14])
1 | NC(=O)CC[C@H](NC(=O)[C@@H]1CC[C@@H]2CCN(C(=O)CCCCCC#Cc3cccc4c3CN(C3CCC(=O)NC3=O)C4=O)C[C@H](NC(=O)c3cc4cc(C(F)(F)P(=O)(O)O)ccc4[nH]3)C(=O)N21)C(=O)NC(c1ccccc1)c1ccccc1 (some centres undefined) | inactive | Active | 6350 | 25560 | inactive |  |  |  |  |  |  |  |  | 
2 | NC(=O)CC[C@H](NC(=O)[C@@H]1CC[C@@H]2CCN(C(=O)CCCCCC#Cc3cccc4c3CN(C3CCC(=O)NC3=O)C4=O)C[C@H](NC(=O)c3cc4cc(C(=O)P(=O)(O)O)ccc4[nH]3)C(=O)N21)C(=O)NC(c1ccccc1)c1ccccc1 (some centres undefined) |  |  |  |  |  | Active | Stable | > 10 | Stable | 28 | 17 | Active | Active | Active
